Results on 2 molecules are retold here after ChEMBL document CHEMBL1142628, “Antineoplastic agents 430. Isolation and structure of cribrostatins 3, 4, and 5 from the republic of maldives cribrochalina species” (2000).

Test [1] concerns Cryptococcus neoformans. Kind of test: Antifungal activity against Cryptococcus neoformans ATCC 90112 by disk diffusion method. It counts as functional. (In general: Agar diffusion results depend on both activity and mobility in agar.)
In test [2] the test system is Micrococcus luteus. The test can be described thus: Antibacterial activity against Micrococcus luteus Presque Isle 456 by disk diffusion method. It is filed as functional.
Test [3] deals with Staphylococcus aureus. The test can be described thus: Antibacterial activity against Staphylococcus aureus ATCC 29213 by disk diffusion method. It is filed as functional.
In test [4] the test system is Enterococcus faecalis. Kind of test: Antibacterial activity against Enterococcus faecalis ATCC 29212 at 100 ug/disk by disk diffusion method. It is filed as functional, organism-based.
For test [5], the system named is Bacillus subtilis. The test can be described thus: Antibacterial activity against Bacillus subtilis Presque Isle 620 by disk diffusion method. It counts as functional.
Test [6] has as its system Streptococcus pneumoniae. Kind of test: Antibacterial activity against Streptococcus pneumoniae ATCC 6303 by disk diffusion method. It is filed as functional.
For test [7], the system named is Streptococcus pneumoniae. The test can be described thus: Antibacterial activity against penicillin-resistant Streptococcus pneumoniae isolate by disk diffusion method. It counts as functional.
Test [8] concerns Streptococcus pneumoniae. Kind of test: Antibacterial activity against invasive Streptococcus pneumoniae isolate by disk diffusion method. It counts as functional.
For test [9], the system named is Streptococcus sp. 'group A'. Kind of test: Antibacterial activity against group A Streptococcus isolate at 100 ug/disk by disk diffusion method. It is filed as functional, organism-based.
Test [10] deals with Stenotrophomonas maltophilia. Kind of test: Antibacterial activity against Stenotrophomonas maltophilia ATCC 13637 at 100 ug/disk by disk diffusion method. It is filed as functional, organism-based.
Test [11] concerns Escherichia coli. Kind of test: Antibacterial activity against Escherichia coli ATCC 25922 at 100 ug/disk by disk diffusion method. It is filed as functional, organism-based.
For test [12], the system named is Enterobacter cloacae. Kind of test: Antibacterial activity against Enterobacter cloacae ATCC 13047 at 100 ug/disk by disk diffusion method. It is filed as functional, organism-based.
In test [13] the test system is Neisseria gonorrhoeae. The test can be described thus: Antibacterial activity against Neisseria gonorrhoeae ATCC 49226 by disk diffusion method. It is filed as functional.
For test [14], the system named is Candida albicans. Kind of test: Antifungal activity against Candida albicans ATCC 90028 by disk diffusion method. It counts as functional.
Test [15] deals with BXPC-3. Kind of test: Growth inhibition of human BXPC3 cells. It counts as functional.
The test system of test [16] is OVCAR-3. The test can be described thus: Growth inhibition of human OVCAR-3 cells. It is filed as functional. The method, boiled down: (§1)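 NCI 60-cell-line screen run by the standard NCI protocol. Each test agent ran in quadruplicate, with a top concentration of 10^-5 M and five log-spaced dilutions. GI50 values were averaged and reported as negative log GI50.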

In test [17] the test system is SF-295. The test can be described thus: Growth inhibition of human SF295 cells. It is filed as functional. The method, boiled down: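 NCI human tumor cell line panel screen run to the standard NCI protocol. Each compound tested in quadruplicate with a top concentration of 10^-5 M and five log-spaced dilutions. GI50 values were averaged across replicates and reported as negative log GI50.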

The test system of test [18] is NCI-H460. The test can be described thus: Growth inhibition of human NCI-H460 cells. It counts as functional. In short, it runs like this:
as §1

Test [19] has as its system KM-20L2. The test can be described thus: Growth inhibition of human KM20L2 cells. It counts as functional.
Test [20] concerns DU-145. The test can be described thus: Growth inhibition of human DU145 cells. It counts as functional. The method, boiled down: as §1
In test [21] the test system is P388. The test can be described thus: Growth inhibition of mouse P388 cells. It is filed as functional.
The subject of test [22] is Candida albicans. The test can be described thus: Antifungal activity against Candida albicans ATCC 90028 at 100 ug/disk by disk diffusion method. It counts as functional, organism-based.
Test [23] relates to Cryptococcus neoformans. Kind of test: Antifungal activity against Cryptococcus neoformans ATCC 90112 at 100 ug/disk by disk diffusion method. It counts as functional, organism-based.
The test system of test [24] is Staphylococcus aureus. The test can be described thus: Antibacterial activity against Staphylococcus aureus ATCC 29213 at 100 ug/disk by disk diffusion method. It is filed as functional, organism-based.
Test [25] has as its system Bacillus subtilis. Kind of test: Antibacterial activity against Bacillus subtilis Presque Isle 620 at 100 ug/disk by disk diffusion method. It is filed as functional, organism-based.
Test [26] deals with Streptococcus pneumoniae. The test can be described thus: Antibacterial activity against Streptococcus pneumoniae ATCC 6303 at 100 ug/disk by disk diffusion method. It counts as functional, organism-based.

SMILES strings stand for the structures. ≈ marks a conversion by molar mass, not a printed value. Calls of active or inactive are those of the source. The calls are words filed in the database; no cut-off is given here.

Take `CCOC1=C(C)C(=O)c2cc(=O)n(C)cc2C1=O` [CRIBROSTATIN 2]: the MIC stood at 12.5 µg/disc in test [1]; 50 µg/disc in test [2]; 12.5 µg/disc in test [3]; 25 µg/disc in test [5]; 12.5 µg/disc in test [6]; 25 µg/disc in test [7]. Further, the MIC was 50 µg/disc in [8], 0.39 µg/disc in test [13] and 3.12 µg/disc in test [14]. Besides, the result in [4], in [9], in test [10], in [11] and in test [12] was inactive.
Usually GI50 stands for the concentration giving 50% growth inhibition. A higher GI50 goes with less potent growth inhibition. On to `C/C=C(/C)C(=O)OCc1nccc2c1C(=O)C(NC)=C(C)C2=O` [CRIBROSTATIN 4], for which the concentration for 50% growth inhibition (GI50) in test [15] came to 0.29 µg/mL (≈ 0.923 µM); in test [16] it was 0.18 µg/mL (≈ 0.573 µM); in [17], 0.36 µg/mL (≈ 1.15 µM); in test [18], 0.22 µg/mL (≈ 0.7 µM); in [19], 0.14 µg/mL (≈ 0.445 µM); in [20] it was 0.3 µg/mL (≈ 0.954 µM). Also, the GI50 in test [21] came out at 0.045 µg/mL (≈ 0.143 µM). Also, the EC50 in [21] (read-out: ED50 (the source's name)) was 0.045 µg/mL (≈ 0.143 µM). Further, the result in test [22], in test [23], in [24], in test [4], in [25] and in test [26] was inactive. Further, the outcome in test [10] and in test [11] was inactive. Moreover, the MIC in test [2] is 50 µg/disc; in test [13], 6.25 µg/disc.
